# From ChEMBL document CHEMBL5724801, “EUbOPEN Chemogenomics Library - Multiplex” (2024)
# “And” between values parts separate entries of the source, which are not always exact repeats. Identical values can stand only once.
# Tested on: U2OS
# Assay: Multiplex assay against U2OS
# Format: toxicity, cell-based
# Details: human
# Outline: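 Hoechst33342, BioTracker Green Microtubule Cytoskeleton Dye, MitoTracker Red and Annexin V Alexa Fluor 680 were added to live cells at seeding, and imaging on a CQ1 microscope at 37°C and 5% CO2 followed compound addition. Gating by CellPathfinder machine learning separated cells into Hoechst high-intensity objects or normal cells, then normal cells into healthy, pyknosed or fragmented nuclei, then pyknosed cells into mitotic or apoptotic. Per cents of healthy-nucleus cells are reported for the tubulin, mitochondrial-mass and membrane-permeability phenotypes.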
# [1] = 12 h, 1 µM, compound concentration 1 uM
# [2] = 12 h, 10 µM, compound concentration 10 uM
# [3] = 24 h, 1 µM, compound concentration 1 uM
# [4] = 24 h, 10 µM, compound concentration 10 uM
# [5] = 48 h, 1 µM, compound concentration 1 uM
# [6] = 48 h, 10 µM, compound concentration 10 uM
smiles,measurement,setting,value
CCc1nn2c(C)cc(C)nc2c1Cc1ccc(-c2nnc(C3CCNCC3)o2)cc1,Population Apoptotic (%),[1],42% and 85%
same,Population Healthy Nuclei (%),[1],60% and 84%
same,Population Hoechst High Intensity Objects (%),[1],3% and 2%
same,Population Membrane Permeable-Phenotype (%),[1],12% and 14%
same,Population Mitochondria Different-Phenotype (%),[1],10% and 17%
same,Population Normal (%),[1],96% and 97%
same,Population Pyknosed Nuclei (%),[1],10% and 6%
same,Population Tubulin-Different-Phenotype (%),[1],11% and 4%
same,Total Cell Count,[1],251 and 110
same,Population Apoptotic (%),[2],68% and 77%
same,Population Fragmented Nuclei (%),[2],24% and 8%
same,Population Healthy Nuclei (%),[2],55% and 76%
same,Population Hoechst High Intensity Objects (%),[2],5% and 2%
same,Population Membrane Permeable-Phenotype (%),[2],26% and 30%
same,Population Mitochondria Different-Phenotype (%),[2],43% and 62%
same,Population Mitotic Cells (%),[2],31% and 22%
same,Population Normal (%),[2],94% and 97%
same,Population Pyknosed Nuclei (%),[2],20% and 14%
same,Population Tubulin-Different-Phenotype (%),[2],28% and 44%
same,Total Cell Count,[2],214 and 129
same,Population Apoptotic (%),[3],80% and 87%
same,Population Fragmented Nuclei (%),[3],26% and 13%
same,Population Healthy Nuclei (%),[3],63% and 80%
same,Population Hoechst High Intensity Objects (%),[3],2% and 3%
same,Population Membrane Permeable-Phenotype (%),[3],4% and 7%
same,Population Mitochondria Different-Phenotype (%),[3],6% and 12%
same,Population Mitotic Cells (%),[3],20% and 12%
same,Population Normal (%),[3],97% and 96%
same,Population Pyknosed Nuclei (%),[3],10% and 6%
same,Population Tubulin-Different-Phenotype (%),[3],3%
same,Total Cell Count,[3],296 and 130
same,Population Apoptotic (%),[4],77% and 71%
same,Population Fragmented Nuclei (%),[4],24% and 15%
same,Population Healthy Nuclei (%),[4],55% and 71%
same,Population Hoechst High Intensity Objects (%),[4],3%
same,Population Membrane Permeable-Phenotype (%),[4],9% and 16%
same,Population Mitochondria Different-Phenotype (%),[4],40% and 61%
same,Population Mitotic Cells (%),[4],22% and 28%
same,Population Normal (%),[4],96%
same,Population Pyknosed Nuclei (%),[4],19% and 13%
same,Total Cell Count,[4],236 and 163
same,Population Apoptotic (%),[5],90% and 85%
same,Population Fragmented Nuclei (%),[5],17% and 12%
same,Population Healthy Nuclei (%),[5],71% and 72%
same,Population Hoechst High Intensity Objects (%),[5],2%
same,Population Membrane Permeable-Phenotype (%),[5],6% and 7%
same,Population Mitochondria Different-Phenotype (%),[5],2% and 6%
same,Population Mitotic Cells (%),[5],10% and 14%
same,Population Normal (%),[5],97%
same,Population Pyknosed Nuclei (%),[5],10% and 14%
same,Population Tubulin-Different-Phenotype (%),[5],4%
same,Total Cell Count,[5],376 and 187
same,Population Apoptotic (%),[6],82% and 75%
same,Population Fragmented Nuclei (%),[6],24% and 12%
same,Population Healthy Nuclei (%),[6],55% and 71%
same,Population Hoechst High Intensity Objects (%),[6],2%
same,Population Membrane Permeable-Phenotype (%),[6],10% and 22%
same,Population Mitochondria Different-Phenotype (%),[6],29% and 31%
same,Population Mitotic Cells (%),[6],17% and 24%
same,Population Normal (%),[6],97%
same,Population Pyknosed Nuclei (%),[6],19% and 15%
same,Total Cell Count,[6],290 and 219
CSc1ccccc1N1CCN(CCCCCC(=O)NC2CCCc3ccccc32)CC1.Cl (configuration not stated),Population Apoptotic (%),[1],62% and 36%
same,Population Fragmented Nuclei (%),[1],22% and 24%
same,Population Healthy Nuclei (%),[1],61% and 63%
same,Population Hoechst High Intensity Objects (%),[1],9% and 3%
same,Population Membrane Permeable-Phenotype (%),[1],73% and 51%
same,Population Mitochondria Different-Phenotype (%),[1],71% and 85%
same,Population Mitotic Cells (%),[1],37% and 63%
same,Population Normal (%),[1],90% and 96%
same,Population Pyknosed Nuclei (%),[1],15% and 11%
same,Population Tubulin-Different-Phenotype (%),[1],88% and 72%
same,Total Cell Count,[1],222 and 101
same,Population Apoptotic (%),[2],70% and 84%
same,Population Fragmented Nuclei (%),[2],41% and 23%
same,Population Healthy Nuclei (%),[2],39% and 55%
same,Population Hoechst High Intensity Objects (%),[2],8% and 4%
same,Population Membrane Permeable-Phenotype (%),[2],67% and 60%
same,Population Mitochondria Different-Phenotype (%),[2],90% and 92%
same,Population Mitotic Cells (%),[2],29% and 16%
same,Population Normal (%),[2],91% and 95%
same,Population Pyknosed Nuclei (%),[2],18% and 21%
same,Population Tubulin-Different-Phenotype (%),[2],96% and 98%
same,Total Cell Count,[2],221 and 125
same,Population Apoptotic (%),[3],54% and 58%
same,Population Fragmented Nuclei (%),[3],22% and 25%
same,Population Healthy Nuclei (%),[3],60% and 58%
same,Population Hoechst High Intensity Objects (%),[3],6% and 2%
same,Population Membrane Permeable-Phenotype (%),[3],63% and 46%
same,Population Mitochondria Different-Phenotype (%),[3],63% and 74%
same,Population Mitotic Cells (%),[3],45% and 41%
same,Population Normal (%),[3],94% and 97%
same,Population Pyknosed Nuclei (%),[3],17% and 15%
same,Population Tubulin-Different-Phenotype (%),[3],75% and 63%
same,Total Cell Count,[3],250 and 111
same,Population Apoptotic (%),[4],89% and 94%
same,Population Fragmented Nuclei (%),[4],44% and 19%
same,Population Healthy Nuclei (%),[4],28% and 44%
same,Population Hoechst High Intensity Objects (%),[4],6% and 10%
same,Population Membrane Permeable-Phenotype (%),[4],79% and 90%
same,Population Mitochondria Different-Phenotype (%),[4],81% and 56%
same,Population Mitotic Cells (%),[4],10% and 5%
same,Population Normal (%),[4],93% and 89%
same,Population Pyknosed Nuclei (%),[4],26% and 37%
same,Population Tubulin-Different-Phenotype (%),[4],91% and 97%
same,Total Cell Count,[4],219 and 112
same,Population Apoptotic (%),[5],64% and 95%
same,Population Fragmented Nuclei (%),[5],25% and 28%
same,Population Healthy Nuclei (%),[5],53% and 52%
same,Population Hoechst High Intensity Objects (%),[5],8% and 5%
same,Population Membrane Permeable-Phenotype (%),[5],42% and 41%
same,Population Mitochondria Different-Phenotype (%),[5],56% and 63%
same,Population Normal (%),[5],91% and 94%
same,Population Pyknosed Nuclei (%),[5],21% and 18%
same,Population Tubulin-Different-Phenotype (%),[5],50% and 44%
same,Total Cell Count,[5],272 and 137
same,Population Apoptotic (%),[6],98% and 100%
same,Population Fragmented Nuclei (%),[6],43% and 25%
same,Population Healthy Nuclei (%),[6],18% and 20%
same,Population Hoechst High Intensity Objects (%),[6],15% and 11%
same,Population Membrane Permeable-Phenotype (%),[6],77% and 85%
same,Population Mitochondria Different-Phenotype (%),[6],33% and 45%
same,Population Mitotic Cells (%),[6],1% and 0%
same,Population Normal (%),[6],84% and 88%
same,Population Pyknosed Nuclei (%),[6],38% and 54%
same,Population Tubulin-Different-Phenotype (%),[6],75% and 95%
same,Total Cell Count,[6],232 and 109
